Data set [1] deals with T1, Protein deacetylase HDAC6 (Homo sapiens, UniProt Q9UBN7).
T1 sequence (Q9UBN7 whole entry): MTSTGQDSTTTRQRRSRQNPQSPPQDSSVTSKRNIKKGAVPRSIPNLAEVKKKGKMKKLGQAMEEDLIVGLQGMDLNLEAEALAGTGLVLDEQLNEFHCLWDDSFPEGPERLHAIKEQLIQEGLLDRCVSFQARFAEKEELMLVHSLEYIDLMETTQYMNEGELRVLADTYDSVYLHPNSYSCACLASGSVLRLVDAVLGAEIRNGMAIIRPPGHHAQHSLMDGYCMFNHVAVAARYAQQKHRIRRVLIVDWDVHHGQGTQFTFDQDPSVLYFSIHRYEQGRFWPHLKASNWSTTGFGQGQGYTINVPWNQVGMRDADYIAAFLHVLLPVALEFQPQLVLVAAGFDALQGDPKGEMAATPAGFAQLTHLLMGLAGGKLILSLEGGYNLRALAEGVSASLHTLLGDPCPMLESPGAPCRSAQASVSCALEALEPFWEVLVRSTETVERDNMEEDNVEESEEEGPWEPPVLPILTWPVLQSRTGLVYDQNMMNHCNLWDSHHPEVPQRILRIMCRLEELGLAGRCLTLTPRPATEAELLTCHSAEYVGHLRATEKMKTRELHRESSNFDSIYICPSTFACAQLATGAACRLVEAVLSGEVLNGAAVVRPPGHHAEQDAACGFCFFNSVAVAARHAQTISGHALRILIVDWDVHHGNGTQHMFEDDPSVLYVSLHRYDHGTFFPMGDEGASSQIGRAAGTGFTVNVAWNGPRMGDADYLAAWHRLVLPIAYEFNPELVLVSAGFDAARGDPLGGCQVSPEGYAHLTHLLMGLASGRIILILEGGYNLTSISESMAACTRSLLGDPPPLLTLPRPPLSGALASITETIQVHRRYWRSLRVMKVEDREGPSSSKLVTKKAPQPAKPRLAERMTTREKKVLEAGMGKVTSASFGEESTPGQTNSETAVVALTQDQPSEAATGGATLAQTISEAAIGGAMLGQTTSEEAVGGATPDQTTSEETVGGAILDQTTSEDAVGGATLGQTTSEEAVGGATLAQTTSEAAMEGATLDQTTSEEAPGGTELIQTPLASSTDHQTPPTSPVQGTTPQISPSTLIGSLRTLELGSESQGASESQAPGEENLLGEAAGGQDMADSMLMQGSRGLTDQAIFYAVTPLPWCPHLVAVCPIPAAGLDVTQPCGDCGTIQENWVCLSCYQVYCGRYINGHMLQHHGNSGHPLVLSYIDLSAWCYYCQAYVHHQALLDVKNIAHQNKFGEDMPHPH
The experiment in a line: Inhibition of His-tagged HDAC6 expressed in Sf9 cells by fluorescence-based assay.

Data set [2] deals with T2, Histone deacetylase 8 (Homo sapiens, UniProt Q9BY41).
T2 sequence (Q9BY41 whole entry): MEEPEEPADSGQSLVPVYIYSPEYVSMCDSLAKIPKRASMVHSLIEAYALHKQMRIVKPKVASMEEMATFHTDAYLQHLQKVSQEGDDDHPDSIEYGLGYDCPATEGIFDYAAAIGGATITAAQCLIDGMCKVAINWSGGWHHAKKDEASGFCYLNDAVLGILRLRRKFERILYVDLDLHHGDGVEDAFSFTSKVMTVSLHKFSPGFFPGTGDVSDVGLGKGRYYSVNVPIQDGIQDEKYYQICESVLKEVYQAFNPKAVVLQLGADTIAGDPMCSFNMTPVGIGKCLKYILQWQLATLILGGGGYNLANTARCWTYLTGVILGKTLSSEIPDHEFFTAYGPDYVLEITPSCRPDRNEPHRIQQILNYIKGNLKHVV
Nature of the data set: Inhibition of His-tagged HDAC8 expressed in Sf9 cells by fluorescence-based assay.

The subject of data set [3] is neuronal. The experiment in a line: Protection against HCA-induced oxidative stress Sprague-Dawley rat neuronal cells at 10 uM. It is filed as functional, cell-based. The essentials: (§1)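 Cortical neurons from E17 Sprague-Dawley rat fetuses, used 24 h after plating, in MEM with 5.5 g/L glucose, 10% fetal calf serum, 2 mM L-glutamine, 100 µM cystine; 5 mM HCA (pH 7.5) added together with compound (10 µM unless stated); viability after 48 h by MTT and calcein-AM/ethidium homodimer-1 staining; mean ± SE of four replicates.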

In data set [4] the target is Histone deacetylase 1 (Homo sapiens, UniProt Q13547). The experiment in a line: Inhibition of His-tagged HDAC1 expressed in Sf9 cells by fluorescence-based assay.
Chain of Histone deacetylase 1 (Q13547 whole entry): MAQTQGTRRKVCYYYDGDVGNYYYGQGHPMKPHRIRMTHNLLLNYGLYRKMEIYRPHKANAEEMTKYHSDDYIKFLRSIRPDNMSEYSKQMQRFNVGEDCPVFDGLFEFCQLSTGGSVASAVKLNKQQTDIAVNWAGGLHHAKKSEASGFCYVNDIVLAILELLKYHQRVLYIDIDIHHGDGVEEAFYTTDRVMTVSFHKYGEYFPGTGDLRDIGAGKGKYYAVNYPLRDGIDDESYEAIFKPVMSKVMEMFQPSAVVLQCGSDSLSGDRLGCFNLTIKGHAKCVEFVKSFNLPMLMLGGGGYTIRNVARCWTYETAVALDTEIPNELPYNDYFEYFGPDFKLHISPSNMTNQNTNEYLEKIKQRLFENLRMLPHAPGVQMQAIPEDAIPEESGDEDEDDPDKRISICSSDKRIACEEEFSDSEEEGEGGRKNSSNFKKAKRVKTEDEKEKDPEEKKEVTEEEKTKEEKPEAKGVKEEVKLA
The target in data set [5] is Histone deacetylase 2 (Homo sapiens, UniProt Q92769). The experiment in a line: Inhibition of His-tagged HDAC2 expressed in Sf9 cells by fluorescence-based assay.
Chain of Histone deacetylase 2 (Q92769 whole entry): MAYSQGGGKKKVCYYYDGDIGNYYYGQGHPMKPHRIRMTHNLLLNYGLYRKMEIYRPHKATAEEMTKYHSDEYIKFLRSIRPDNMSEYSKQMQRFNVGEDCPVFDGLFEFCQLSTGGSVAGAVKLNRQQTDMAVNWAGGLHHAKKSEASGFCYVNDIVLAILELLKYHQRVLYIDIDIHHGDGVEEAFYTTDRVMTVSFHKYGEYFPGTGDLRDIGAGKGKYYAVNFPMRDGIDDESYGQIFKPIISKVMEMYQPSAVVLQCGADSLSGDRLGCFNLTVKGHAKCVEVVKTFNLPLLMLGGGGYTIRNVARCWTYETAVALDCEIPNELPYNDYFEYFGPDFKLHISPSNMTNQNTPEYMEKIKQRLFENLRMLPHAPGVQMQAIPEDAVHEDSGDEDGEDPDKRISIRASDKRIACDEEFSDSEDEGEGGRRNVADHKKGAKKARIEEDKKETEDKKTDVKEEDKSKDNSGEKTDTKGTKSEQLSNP
Data set [6] addresses T3, Polyamine deacetylase HDAC10 (Homo sapiens, UniProt Q969S8).
T3 sequence (Q969S8 whole entry): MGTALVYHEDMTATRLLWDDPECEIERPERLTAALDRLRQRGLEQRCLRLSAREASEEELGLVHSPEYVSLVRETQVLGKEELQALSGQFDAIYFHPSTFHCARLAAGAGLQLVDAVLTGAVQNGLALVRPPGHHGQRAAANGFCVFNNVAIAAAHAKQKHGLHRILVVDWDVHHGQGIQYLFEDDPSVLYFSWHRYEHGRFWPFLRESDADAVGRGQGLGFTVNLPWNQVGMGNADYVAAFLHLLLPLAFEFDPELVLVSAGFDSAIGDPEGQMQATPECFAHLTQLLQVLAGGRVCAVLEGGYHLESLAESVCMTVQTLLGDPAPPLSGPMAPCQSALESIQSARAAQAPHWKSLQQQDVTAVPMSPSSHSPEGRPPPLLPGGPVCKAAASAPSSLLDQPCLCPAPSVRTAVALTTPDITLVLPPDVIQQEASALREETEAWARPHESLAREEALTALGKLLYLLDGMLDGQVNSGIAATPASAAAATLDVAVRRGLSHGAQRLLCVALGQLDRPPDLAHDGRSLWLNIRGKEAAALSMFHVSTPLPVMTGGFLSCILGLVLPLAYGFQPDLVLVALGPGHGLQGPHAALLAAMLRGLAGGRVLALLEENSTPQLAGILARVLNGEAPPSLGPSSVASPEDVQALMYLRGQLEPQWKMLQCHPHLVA
Nature of the data set: Inhibition of His-tagged HDAC10 expressed in Sf9 cells by fluorescence-based assay.

In data set [7] the test system is Primary neuron. The experiment in a line: Increase in histone H4 acetylation in Sprague-Dawley rat neurons at 50 uM after 8 hrs. In kind it is functional. In short, it runs like this:
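Rat primary cortical neurons (fetal Sprague-Dawley, E17) treated 8 h; histones acid-extracted (0.4 N H2SO4) from nuclei, TCA-precipitated, run on 15% SDS gel; immunoblot with acetyl-H4 (1:1000) and total H4 (1:4000) antibodies, 3 h RT, HRP secondary 2 h, enhanced chemiluminescence detection.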

The test system of data set [8] is neuronal. Nature of the data set: Protection against HCA-induced oxidative stress in Sprague-Dawley rat neuronal cells by MTT assay. It is filed as functional, cell-based. The essentials:
as §1

Data set [9] in a line: Toxicity against Sprague-Dawley rat neuronal cells at 50 uM. In kind it is cell-based.

Active and inactive are the calls of the source. The calls are words filed in the database; no cut-off is given here. Where only a bound is given, the exact number is not on record here.

As to `O=C(CS)NCCCCCC(=O)Nc1cccc2cccnc12`, the concentration for half-maximal inhibition (IC50) (usually the concentration that gives 50% inhibition) in data set [1] amounted to 95.3 nM; in data set [2] it was 6120 nM; in data set [4], 3220 nM; in [5], 7380 nM; in data set [6], 10700 nM. The outcome in data set [3] and in data set [7] was Active.
Turning to `CN(C)c1ccc(C(=O)NCCCCCNC(=O)CS)cc1`, the IC50 in data set [1] worked out at 114 nM; in [2] it was 10200 nM; in data set [4] it was 1080 nM; in [6] it was 1540 nM.
For `O=C(CS)NCCCCCCNC(=O)Nc1ccccc1`, the IC50 in [1] is 2010 nM; in [2] it was 13900 nM; in data set [4] it was 10800 nM; in data set [5], greater than 30000 nM; in [6] it was greater than 30000 nM. In addition, the Activity result in [8] was “Dose-dependent effect”; in data set [9], “Non-toxic”. Also, in data set [7], the result was inactive.
Regarding `CN(C)c1ccc(CNC(=O)NCCC(=O)NO)cc1`, the IC50 in [1] is 45.5 nM; in [2] it was 1050 nM; in data set [4], 130 nM; in data set [5], 492 nM; in data set [6], 178 nM.
On the same counts, the results for `N[C@@H](Cc1c[nH]c2ccccc12)C(=O)Nc1ccccc1-c1ccc(NC(=O)CCCCCCC(=O)NO)cc1` are 5.4 nM, 1720 nM, 26.7 nM, 167 nM and 28.3 nM.
The corresponding values for `CN(C)c1ccc(NC(=O)NCCCCCCC(=O)NO)cc1` are 34.5 nM, 1740 nM, 209 nM, 647 nM and 176 nM.
The corresponding values for `CN(C)c1ccc(C(=O)NCCCCNC(=O)CS)cc1` are 620 nM, greater than 30000 nM, 11900 nM, greater than 30000 nM and 29700 nM.
In the case of `CN(C)c1ccc(C(=O)NCCCNC(=O)CS)cc1`, the IC50 is 216 nM in data set [1]; 12300 nM in [2]; 5260 nM in data set [4]; greater than 30000 nM in data set [5]; 8780 nM in data set [6]. The Activity result in data set [8] is “Dose-dependent effect”; in [9], “Non-toxic”. The outcome in data set [7] was inactive.
`N[C@@H](Cc1ccc(O)cc1)C(=O)Nc1ccccc1-c1ccc(NC(=O)CCCCCCC(=O)NO)cc1`: the IC50 in data set [1] came out at 9 nM; in data set [2] it was 2060 nM; in [4], 36.9 nM; in data set [5], 205 nM; in data set [6], 42.1 nM.
On the same counts, the results for `O=C(CCCCCCC(=O)Nc1nc(-c2cccc([N+](=O)[O-])c2)cs1)NO` are 3.7 nM, 4090 nM, 8.5 nM, 113 nM and 11.1 nM.
`O=C(CCCCCNC(=O)NC12CC3CC(CC(C3)C1)C2)NO`: the IC50 in [1] stood at 102 nM; in data set [2], 3410 nM; in [4] it was 152 nM; in data set [5], 1050 nM; in data set [6] it was 173 nM.
As to `CN(C)c1ccc(C(=O)NCCCCCCNC(=O)CS)cc1`, the IC50 in data set [1] was 482 nM; in data set [2], 19100 nM; in data set [4], 1430 nM; in data set [5], 4640 nM; in data set [6], 3430 nM. The outcome in [3] and in [7] was Active.
